High-throughput results: PubChem BioAssay, several laboratories
This excerpt belongs to a sample that is enriched for hits.
T cruzi repl = T. cruzi replication inhibition; AID 1885; T. cruzi beta-gal in NIH3T3, luminescence, 90 h; inhibition, % (concentration not given with the values); hit rate 1.4% among 300,000;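 active means mean inhibition across valid replicates above about 55%, limit read from the data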;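 further: signal also drops with host cell toxicity which is not excluded here; 0% = plate median of DMSO wells and 100% = zero luminescence signal; higher percent means less beta-gal luminescence so fewer parasites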
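System: mouse NIH/3T3 fibroblasts infected with β-gal-expressing T. cruzi Tulahuen C4 / Input: NIH/3T3 cells, 5,000 per well / Buffer or medium: Low-serum DMEM with 2% FBS / Probe or stimulus: 5000 reporter trypomastigotes per well / Schedule: ≥90 h infection period, 3 h prior cell attachment / Measured by: GalScreen luminescence, 60 min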
HSF1 activator = increases HSF-1 driven luciferase reporter signal. NIH3T3-HGL HSF-1 luciferase reporter, MG132, 8 h; 100% = twice DMSO control signal. activation, % at 9 µM. hit rate 1.7% among 300,000;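 active means mean replicate activation of at least 50% with a set share of replicates each reaching 50%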;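 further: 0% = median of the neutral control wells and 100% = twice that signal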
HSF1 inh = HSF1 inhibition. NIH3T3-HGL HSE-luciferase, MG132-induced, luminescence 8 h; active compounds read low. AID 2098. hit rate 0.77% among 300,000. activity change, negative = inhibition, % at 7.5 µM (by protocol);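 active means more than half of replicate wells show activity change below -50%, luminescence cut by over half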;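 further: luciferase reports HSF-1 transcriptional activity via heat shock element; 0% = median of DMSO wells and -100% = zero luminescence signal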
L major viab = reduces viability of Leishmania major promastigotes | resazurin fluorescence viability | hit rate 9% among 200,000 | inhibition, % at 10 µM | AID 1063; in the data active means inhibition above about 50%;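 further: promastigotes grown with compound for 44 hours at 28 °C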
Hsp70 activator = transcriptional activators of Hsp70. HeLa Hsp70 promoter luciferase reporter, luminescence; scaled: vehicle 0, proteasome-inhibitor control 100%. activation, % at 10 µM. hit rate 0.04% among 200,000. AID 1203;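 active means activation above the mean across all tested compounds plus 3 SD, cutoff set per campaign, cut at about 5.5% in these data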;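 further: 100% = MG132 at 30 µM as the positive control and 0% = DMSO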
* = called active by the depositor; . = no result given.

SMILES	T cruzi repl	HSF1 activator	HSF1 inh	L major viab	Hsp70 activator
C=CCOc1c(Br)cc(CNn2nnnc2N)cc1OC	0	-3	-2	101*	0
NC(=S)NNc1c(F)c(F)c(F)c(F)c1F	-4	4	12	-6	0
CSc1ccccc1NC(=O)c1cc(-c2cccnc2)nc2ccc(Br)cc12	69*	-13	-4	21	0
CCOc1ccc2nc(NCCNC(=S)NCCCN(C)C)c(C#N)cc2c1	18	0	-5	56*	0
Cc1ccc(-n2c(N)c(C(=O)Nc3c(C)n(C)n(-c4ccccc4)c3=O)c3nc4ccccc4nc32)cc1C	8	46	19	79*	0
CCN(CCO)C(=O)CC(c1ccccc1)c1cc(Br)ccc1O (stereo not given)	-9	27	12	50*	0
O=C(Nc1ccccc1)Nc1ccno1	33	-9	1	.	.
COc1cc(C(C)=O)ccc1OCCCN1CCC(Cc2ccccc2)CC1	51	-7	-7	.	.
Cc1cc(Cl)c(S(=O)(=O)N2CCCCCC2)cc1OCC(N)=O	.	.	.	67*	0
COc1cc([N+](=O)[O-])cc2sc(NC(C)=O)nc12	-11	-5	0	.	.
COc1cc(C(=O)OCCCN=C2NS(=O)(=O)c3ccccc32)cc(OC)c1OC	-11	-10	-8	-9	0
Cc1cc(C)c(S(=O)(=O)c2cc(F)ccc2C)c(Cl)n1	65*	-4	-6	.	.
Cc1ccc(SCC(=O)OCC(=O)N(CC(C)C)c2c(N)n(Cc3ccccc3)c(=O)[nH]c2=O)cc1C	-11	29	6	.	.
CCOC(=O)c1c(C)[nH]c(C(=O)Nc2ccc(C)c(Cl)c2)c1C	29	63*	33	16	0
O=C(O)/C=C1\NC(=O)c2ccccc21	-6	15	14	2	0
Cc1ccc(S(=O)(=O)Nc2cccc(C(=O)NCC(c3ccco3)N3CCCC3)c2)cc1F (stereo not given)	38	-20	1	.	.
CCOc1cc(C(=O)Nc2ccc(NC(C)=O)cc2)ccc1OCC(=O)N1CCCCC1	-26	-2	5	2	0
CN1CCN(c2ncnc3sc(-c4ccccc4)cc23)CC1	74*	6	1	14	0
O=c1c2ccccc2oc2cc(C#CC3(O)CCCCC3)ccc12	17	-84	-81*	.	.
COc1ccc(N(CC(=O)Nc2ccccc2F)S(=O)(=O)c2ccc(C)c([N+](=O)[O-])c2)cc1	33	14	8	21	0
Cc1ccc(NC(=O)CSc2nnc(-c3n[nH]c4ccccc34)n2-c2ccccc2)c(C)c1	8	-4	-5	53*	0
Cn1c(=O)[nH]c(=O)c2c1nc(N1CCN(c3cccc(Cl)c3)CC1)n2CCCc1ccccc1	-3	0	-9	-6	0
Cc1c(/C=N/NC(=O)COc2ccccc2[N+](=O)[O-])c2ccccc2n1C	8	8	-3	56*	0
CCn1c(C)nc2cc(C(=O)NNC(=S)Nc3ccc(OC)cc3)ccc21	-5	-8	3	-1	0
COc1ccc(C2SCCN2C(=S)Nc2ccc(Cl)cc2)cc1 (stereo not given)	-22	13	0	41	0
SMILES	T cruzi repl	HSF1 activator	HSF1 inh	L major viab	Hsp70 activator
CN(C)CCCn1c(=O)n(Cc2ccco2)c(=O)c2c3c(sc21)CCCCC3	52	-12	-9	.	.
Cc1cc(C)c2c(c1)/C(=N/NS(=O)(=O)c1ccc(Br)cc1)CCC2	11	-67	-54*	2	0
CN(C)S(=O)(=O)c1ccc(NC(=O)CN2CCCc3ccccc32)cc1	13	-5	3	21	0
CCn1nc(C)cc1C(=O)Sc1ccc(Cl)cc1Cl	.	52*	28	.	.
COc1ccc(OC)c(S(=O)(=O)N2CCC(c3nc4ccccc4[nH]3)CC2)c1	-7	-4	2	.	.
Cc1cccc(Nc2nc(N)nc(CCl)n2)c1C	30	-7	-2	.	.
O=C1/C(=C/c2ccccc2)CCC1C1CCCC1 (stereo not given)	1	30	14	-10	0
COc1ccc(/C=c2\s/c(=C\C(=O)C(C)(C)C)[nH]c2=O)cc1O	7	64*	45	.	.
CCN(c1ccccc1)S(=O)(=O)c1cnc[nH]1	-2	-76	-70*	-6	0
CCN1CCN(c2ccc(S(=O)(=O)N(CC)CC)cc2[N+](=O)[O-])CC1	18	-5	-3	95*	0
